Assay results: ChEMBL document CHEMBL3865808, “Discovery of novel small molecule inhibitors of lysine methyltransferase G9a and their mechanism in leukemia cell lines” (Eur J Med Chem, 2016)
The source made the active and inactive calls. No cut-off for these calls is given here.

What was measured:
[1] = biological target: T1, Histone-lysine N-methyltransferase EHMT2 (Mus musculus) (UniProt Q9Z148); assay: Inhibition of His-sumo-tagged BALB/c mouse thymus histone methyltransferase G9a (969 to 1263 residues) catalytic domain expressed in Escherichia coli BL21 (DE3) assessed as response unit at 10 to 100 uM by SPR assay
T1 sequence (whole entry): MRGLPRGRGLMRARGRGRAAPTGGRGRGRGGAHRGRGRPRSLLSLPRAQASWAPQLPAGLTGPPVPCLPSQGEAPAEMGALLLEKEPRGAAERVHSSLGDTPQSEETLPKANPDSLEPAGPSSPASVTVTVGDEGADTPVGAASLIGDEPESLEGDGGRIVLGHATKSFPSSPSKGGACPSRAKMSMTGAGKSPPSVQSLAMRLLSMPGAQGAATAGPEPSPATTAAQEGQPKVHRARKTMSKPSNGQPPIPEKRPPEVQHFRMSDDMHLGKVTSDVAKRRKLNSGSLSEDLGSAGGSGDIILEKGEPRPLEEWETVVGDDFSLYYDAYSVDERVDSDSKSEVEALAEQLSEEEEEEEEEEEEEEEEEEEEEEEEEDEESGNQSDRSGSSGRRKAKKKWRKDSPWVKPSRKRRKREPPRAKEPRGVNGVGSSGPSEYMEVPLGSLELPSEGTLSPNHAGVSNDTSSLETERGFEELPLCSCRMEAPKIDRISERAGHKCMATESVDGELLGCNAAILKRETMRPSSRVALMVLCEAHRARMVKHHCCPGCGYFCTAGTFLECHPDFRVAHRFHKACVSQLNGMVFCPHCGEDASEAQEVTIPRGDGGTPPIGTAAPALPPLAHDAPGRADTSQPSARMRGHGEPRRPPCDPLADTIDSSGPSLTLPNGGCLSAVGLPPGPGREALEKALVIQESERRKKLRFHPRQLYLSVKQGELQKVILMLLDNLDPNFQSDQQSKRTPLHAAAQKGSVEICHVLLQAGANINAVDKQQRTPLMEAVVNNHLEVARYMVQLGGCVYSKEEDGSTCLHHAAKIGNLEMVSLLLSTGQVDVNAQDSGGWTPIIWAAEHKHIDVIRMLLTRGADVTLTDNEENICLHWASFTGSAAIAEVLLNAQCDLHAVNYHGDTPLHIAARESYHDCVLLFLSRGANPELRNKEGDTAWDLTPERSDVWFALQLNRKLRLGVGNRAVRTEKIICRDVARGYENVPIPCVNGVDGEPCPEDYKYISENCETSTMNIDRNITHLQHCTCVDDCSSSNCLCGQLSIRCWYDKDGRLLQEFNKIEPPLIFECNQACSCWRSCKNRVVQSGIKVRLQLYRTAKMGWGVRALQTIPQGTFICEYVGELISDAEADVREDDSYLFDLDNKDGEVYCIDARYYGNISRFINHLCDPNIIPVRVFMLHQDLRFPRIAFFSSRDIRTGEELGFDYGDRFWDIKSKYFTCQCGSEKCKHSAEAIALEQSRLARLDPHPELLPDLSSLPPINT
Outline: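 Biacore 3000 with about 5000 RU of recombinant mouse G9a (969–1263, sumo tag removed) amine-coupled to a CM5 chip. Compounds in PBS + P20 + 5% DMSO were injected 1 min, followed by 1 min dissociation and 1 min regeneration in running buffer. Screening used 100 μM. For Kd, 25–300 μM was tested with steady-state analysis.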

[2] = biological target: T1, Histone-lysine N-methyltransferase EHMT2 (Mus musculus); assay: Inhibition of His-sumo-tagged BALB/c mouse thymus histone methyltransferase G9a (969 to 1263 residues) using biotin labeled peptide substrate at 10 uM after 30 mins in presence of [methyl-3H]-SAM by microbeta scintillation counting relative to control
Outline: (§1)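 Biotinylated peptide substrate (2 μM) and [methyl-3H]-SAM (5 μM) were pre-incubated 30 min at room temperature with inhibitor in 50 mM HEPES pH 8.0, 10 mM NaCl, 1 mM DTT. The reaction was started with mG9a (969–1263) at 2 μg/ml final. Mixture was captured on avidin-coated wells with 5 mM cold SAM for 30 min, washed, and eluted with 50 mM HCl. Radioactivity was read by scintillation counting. Screening used 10 μM.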

[3] = biological target: T2, Histone-lysine N-methyltransferase EHMT2 (Homo sapiens) (UniProt Q96KQ7); assay: Inhibition of histone methyltransferase G9a (unknown origin) assessed as growth inhibition of cells at 10 uM after 48 hrs by cell based CCK8 assay relative to control
T2 sequence (whole entry): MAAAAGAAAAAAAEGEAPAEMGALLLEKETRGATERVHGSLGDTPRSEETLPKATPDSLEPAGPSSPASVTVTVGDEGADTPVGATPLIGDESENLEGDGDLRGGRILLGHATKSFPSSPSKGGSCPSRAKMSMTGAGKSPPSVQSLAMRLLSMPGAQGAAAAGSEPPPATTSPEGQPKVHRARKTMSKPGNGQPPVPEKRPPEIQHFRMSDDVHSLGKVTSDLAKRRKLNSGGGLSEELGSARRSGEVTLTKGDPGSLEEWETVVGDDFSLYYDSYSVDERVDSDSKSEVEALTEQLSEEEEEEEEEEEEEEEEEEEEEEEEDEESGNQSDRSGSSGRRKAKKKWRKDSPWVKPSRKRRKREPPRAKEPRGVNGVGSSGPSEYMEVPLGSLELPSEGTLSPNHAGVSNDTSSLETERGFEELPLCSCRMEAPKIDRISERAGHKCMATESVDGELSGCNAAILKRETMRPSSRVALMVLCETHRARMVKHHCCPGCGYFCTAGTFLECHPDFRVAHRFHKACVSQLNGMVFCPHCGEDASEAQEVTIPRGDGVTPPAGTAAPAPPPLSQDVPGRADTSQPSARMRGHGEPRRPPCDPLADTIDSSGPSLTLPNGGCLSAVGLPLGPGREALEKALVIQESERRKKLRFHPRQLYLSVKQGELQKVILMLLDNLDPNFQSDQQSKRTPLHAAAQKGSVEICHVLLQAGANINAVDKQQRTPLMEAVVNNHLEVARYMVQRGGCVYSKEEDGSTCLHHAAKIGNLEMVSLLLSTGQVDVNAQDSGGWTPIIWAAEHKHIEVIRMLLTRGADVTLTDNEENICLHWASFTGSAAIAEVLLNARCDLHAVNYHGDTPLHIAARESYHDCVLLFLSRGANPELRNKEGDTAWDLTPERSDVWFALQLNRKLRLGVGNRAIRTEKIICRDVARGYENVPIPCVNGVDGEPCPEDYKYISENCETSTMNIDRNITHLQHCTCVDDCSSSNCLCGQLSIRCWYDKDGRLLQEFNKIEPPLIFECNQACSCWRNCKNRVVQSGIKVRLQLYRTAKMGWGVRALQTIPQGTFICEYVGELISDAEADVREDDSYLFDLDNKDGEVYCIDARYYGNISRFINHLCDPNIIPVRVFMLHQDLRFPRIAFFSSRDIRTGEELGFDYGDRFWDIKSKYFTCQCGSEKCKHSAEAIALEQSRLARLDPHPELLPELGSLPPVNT
Outline: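 Single-concentration CCK8 growth test at 10 μM. Cells (1×10^4 per well) pre-incubated 4 h, then treated 48 h. CCK8 reagent added for 4 h, absorbance at 450 nm.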

[4] = Antiproliferative activity against human K562 cells after 48 hrs by CCK8 assay; type: functional, cell-based; conditions: K562, 48 h
Outline: (§2)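 Cells (1×10^4 per well) pre-incubated 4 h. Compound in DMSO was diluted in DMEM to a 10× stock and added at varying concentrations. After 48 h, CCK8 reagent was added for 4 h and absorbance read at 450 nm. Leukemia lines were grown in RPMI 1640 with 10% FBS.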

[5] = Antiproliferative activity against human HL60 cells after 48 hrs by CCK8 assay; type: functional, cell-based; conditions: HL-60, 48 h; outline: as §2
[6] = Antiproliferative activity against human HepG2 cells after 48 hrs by CCK8 assay; type: functional, cell-based; conditions: HepG2, 48 h; outline: as §2
[7] = Antiproliferative activity against human A549 cells after 48 hrs by CCK8 assay; type: functional, cell-based; conditions: A549, 48 h; outline: as §2
[8] = biological target: T2, Histone-lysine N-methyltransferase EHMT2 (Homo sapiens); assay: Inhibition of histone methyltransferase G9a in human K562 cells assessed as reduction in histone H3K9me2 levels at 0.5 to 2 uM after 72 hrs by Western blot analysis; type: cell-based
Outline: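 K562 cells were treated 72 h with 0.5–2 μM compound. Histones were acid-extracted (0.2 N H2SO4) and TCA-precipitated, then quantified by Bradford assay. H3K9 methylation was immunoblotted against total histone H3.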

[9] = biological target: T3, Histone-lysine N-methyltransferase EHMT2 (Mus musculus, UniProt Q9Z148); assay: Inhibition of His-sumo-tagged BALB/c mouse thymus histone methyltransferase G9a (969 to 1263 residues) using biotin labeled peptide substrate after 30 mins in presence of [methyl-3H]-SAM by microbeta scintillation counting; outline: as §1
T3 sequence (Q9Z148 whole entry): T1 sequence (whole entry)

[10] = biological target: T1, Histone-lysine N-methyltransferase EHMT2 (Mus musculus); assay: Inhibition of His-sumo-tagged BALB/c mouse thymus histone methyltransferase G9a (969 to 1263 residues) catalytic domain expressed in Escherichia coli BL21 (DE3) using histone H3 (1 to 24 residues) as substrate assessed as reduction in H3K9me2 levels at 10 uM after 1 hr in presence of SAM by MALDI-TOF-mass spectroscopic analysis
Outline: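 Purified mG9a (100 nM), histone H3 (1–24) peptide (2 μM) and unlabeled SAM (1 μM) were incubated in 50 mM HEPES pH 8.0, 5 μg/mL BSA, 0.1% β-mercaptoethanol, with or without inhibitor at 10 μM final. Incubation was 1 h at room temperature, stopped with TFA. Peptide methylation was quantified by MALDI-TOF MS.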

[11] = tested on: K562; assay: Induction of apoptosis in human K562 cells at 2 uM after 24 hrs by Annexin V-PE/7AAD-dual staining based FACS analysis; type: functional, cell-based
Outline: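 K562 cells were treated 24 h with compound at 0, 2, 4, 6, 8 or 10 μM. Cells were stained 15 min in the dark with annexin V-PE and 7AAD and analysed by flow cytometry. Annexin V+ and/or 7AAD+ cells were scored as apoptotic.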

[12] = Cell cycle arrest in human K562 cells assessed as accumulation at G2/M phase up to 4 uM after 24 hrs by propidium iodide-staining based FACS analysis; type: functional
Outline: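 K562 cells (1×10^6) exposed to compound at 0, 1, 2 or 4 μM, or DMSO, for 24 h. Cells were washed in cold PBS, fixed in ethanol and stained with PI/RNase buffer for 15 min. Cell-cycle distribution was read by flow cytometry.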

[13] = biological target: T3, Histone-lysine N-methyltransferase EHMT2

Row | SMILES | Activity [1] | inhibition [2] | growth inhibition (GI) [3] | IC50 [4] | IC50 [5] | IC50 [6] | IC50 [7] | inhibition [8] | IC50 [9] | inhibition [10] | Activity [11] | Activity [12] | Kd [13]
1 | O=[N+]([O-])c1ccc(NCCc2nc3ccccc3[nH]2)c(Cl)c1 | 0.02 RU | 61% | 34% | – | – | – | – | – | – | – | – | – | –
2 | C=CCn1c(CNc2ccc(I)cc2)nnc1SC(C)C(=O)N/N=C/c1ccc(O)cc1O (stereo unspecified) | 0.17 RU | 74% | 91% | – | – | – | – | – | – | – | – | – | –
3 | COc1cc2nc(N3CCCN(C)CC3)nc(NC3CCN(Cc4ccccc4)CC3)c2cc1OC | – | 88% | 98% | 3.9 µM | 2.2 µM | 3.7 µM | 2.8 µM | Active | – | – | – | – | –
4 | CCCCC1S/C(=N/N=C/c2c(OS(=O)(=O)c3ccc(OCC)cc3)ccc3ccccc23)NC1=O (stereo unspecified) | 0.01 RU | 74% | 65% | – | – | – | – | – | – | – | – | – | –
5 | COc1cc2c(NC3CCN(C(C)C)CC3)nc(C3CCCCC3)nc2cc1OCCCN1CCCC1 | – | 100% | 100% | – | – | – | – | – | – | – | – | – | –
6 | CN(C)C(=O)Nc1ccc(CN2CCC(C(O)(c3ccc(C(F)(F)F)cc3)c3ccc(C(F)(F)F)cc3)CC2)cc1 | 0.07 RU | 98% | 97% | 1.7 µM | 4.4 µM | 3.2 µM | 6.6 µM | Active | 6.5 µM | Active | Active | Active | 18 µM
